According to ChEMBL document CHEMBL1139095, “Butyl 2-(4-[1.1'-biphenyl]-4-yl-1H-imidazol-2-yl)ethylcarbamate, a potent sodium channel blocker for the treatment of neuropathic pain” (Bioorg Med Chem Lett, 2007):
Activity calls are given as the source filed them.

What was measured:
[1] = Displacement of [3H]BTX from sodium channel in rat cerebral cortex synaptosomal membrane; type: tissue-based
SH-SY5Y = test: Cytoprotection against vetratridine-induced cytotoxicity in human SH-SY5Y cells; type: functional, cell-based
Procedure, shortened: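 SH-SY5Y neuroblastoma cells were seeded 24 h ahead and pre-incubated 20 min with compound. They were then exposed 3 h to veratridine plus 1 mM ouabain, and the medium was swapped for 10% alamar blue for 18–24 h. Absorbance was read at 570/620. Percent cell injury was calculated from blank-corrected OD. IC50 (concentration halving injury) was extrapolated from dose–response graphs; triplicate means, two experiments.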

Rattus norvegicus [2] = test: Protective activity against chronic constriction injury-induced rat neuropathic pain model at 30 mg/kg, ip; type: functional, organism-based; design: dose 30 mg/kg
Procedure, shortened: (§1)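 Compound or vehicle was given ip 30 min before paw withdrawal threshold was measured to mechanical stimulus (Randall–Selitto). Carrageenan model: inflamed versus contralateral paw. CCI model: injured versus non-injured paw. Groups of n = 4–6 were compared with vehicle by two-sided Student/Dunnett test; mean ± SEM.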

Rattus norvegicus [3] = test: Antihyperalgesic effect in carrageenan-induced rat hyperalgesia model at 30 mg/kg, ip; type: functional, organism-based; design: dose 30 mg/kg; procedure, shortened: as §1
Rattus norvegicus [4] = test: Antihyperalgesic effect in carrageenan-induced rat hyperalgesia model at 10 mg/kg, ip; type: functional, organism-based; design: dose 10 mg/kg; procedure, shortened: as §1

Question: With `CCCCOC(=O)NCCc1nc(-c2ccc(C(F)(F)F)cc2)c[nH]1` as the molecule, how does the IC50 [1] read?
Answer: 453 nM

Question: With `CCCCOC(=O)NCCc1nc(-c2ccc(F)cc2)c[nH]1` as the molecule, how does the IC50 [1] read?
Answer: 1000 nM

Question: Which IC50 [1] does the source give for `CCCCOC(=O)NCCc1nc(-c2ccc(N3CCCC3)cc2)c[nH]1` here?
Answer: 14 nM

Question: What about the IC50 (SH-SY5Y) of the same molecule?
Answer: 1120 nM

Question: With `O=C(NCCc1nc(-c2ccc(-c3ccccc3)cc2)c[nH]1)OC1CCCC1` as the molecule, how does the IC50 [1] read?
Answer: 52 nM

Question: And the IC50 (SH-SY5Y)?
Answer: 870 nM

Question: With `CC(C)(C)OC(=O)NCc1nc(-c2ccc(-c3ccccc3)cc2)c[nH]1` as the molecule, how does the IC50 [1] read?
Answer: 144 nM

Question: Which IC50 [1] does the source give for `CCOC(=O)NCCc1nc(-c2ccc(-c3ccccc3)cc2)c[nH]1` here?
Answer: 71 nM

Question: Which IC50 [1] does the source give for `CC(C)(C)OC(=O)NCCCc1nc(-c2ccc(-c3ccccc3)cc2)c[nH]1` here?
Answer: 184 nM

Question: For `CC(C)(C)COC(=O)NCCc1nc(-c2ccc(-c3ccccc3)cc2)c[nH]1`, which IC50 [1] is on record?
Answer: 372 nM

Question: Which IC50 [1] does the source give for `O=C(NCCc1nc(-c2ccc(-c3ccccc3)cc2)c[nH]1)OC1CCCCC1` here?
Answer: 26 nM

Question: And the IC50 (SH-SY5Y)?
Answer: 650 nM

Question: For `CCCCCCOC(=O)NCCc1nc(-c2ccc(-c3ccccc3)cc2)c[nH]1`, which IC50 [1] is on record?
Answer: 15 nM

Question: What about the IC50 (SH-SY5Y) of the same molecule?
Answer: 670 nM

Question: For `CCCOC(=O)NCCc1nc(-c2ccc(-c3ccccc3)cc2)c[nH]1`, which IC50 [1] is on record?
Answer: 86 nM

Question: Which IC50 [1] does the source give for `CC(C)(C)OC(=O)NCCc1nc(-c2ccc(-c3ccccc3)cc2)c[nH]1` here?
Answer: 64 nM

Question: What does the source list for `O=C(NCCc1nc(-c2ccc(-c3ccccc3)cc2)c[nH]1)OCC1CCCCC1`?
Answer: IC50 [1]: 21 nM; IC50 (SH-SY5Y): 700 nM

Question: Which IC50 [1] does the source give for `CC(C)COC(=O)NCCc1nc(-c2ccc(-c3ccccc3)cc2)c[nH]1` here?
Answer: 26 nM

Question: And the IC50 (SH-SY5Y)?
Answer: 610 nM

Question: Which IC50 [1] does the source give for `CCCCOC(=O)NCCc1nc(-c2ccc(CCC)cc2)c[nH]1` here?
Answer: 62 nM

Question: And the IC50 (SH-SY5Y)?
Answer: 3990 nM

Question: Which results are given for `CCCCOC(=O)NCCc1nc(-c2ccc(-c3ccccc3)cc2)c[nH]1`?
Answer: Activity (Rattus norvegicus [2]): Active; IC50 [1]: 32 nM; Activity (Rattus norvegicus [3]): Active; IC50 (SH-SY5Y): 230 nM; Activity (Rattus norvegicus [4]): Active

Question: What does the source list for `CCCCOC(=O)NCCc1nc(-c2ccc(Br)cc2)c[nH]1`?
Answer: IC50 [1]: 210 nM; IC50 (SH-SY5Y): 900 nM

Question: For `CCCCOC(=O)NCCc1nc(-c2ccc(CC(C)C)cc2)c[nH]1`, which IC50 [1] is on record?
Answer: 41 nM

Question: What about the IC50 (SH-SY5Y) of the same molecule?
Answer: 750 nM

Question: For `COC(=O)NCCc1nc(-c2ccc(-c3ccccc3)cc2)c[nH]1`, which IC50 [1] is on record?
Answer: 282 nM

Question: Which IC50 [1] does the source give for `CCCCOC(=O)NCCc1nc(-c2ccc(C3CCCCC3)cc2)c[nH]1` here?
Answer: 7 nM

Question: With `CCCCOC(=O)NCCc1nc(-c2ccc(CC)cc2)c[nH]1` as the molecule, how does the IC50 [1] read?
Answer: 96 nM

Question: And the IC50 (SH-SY5Y)?
Answer: 3220 nM
